Screens as filed in PubChem BioAssay.
This excerpt belongs to a sample that is enriched for hits.
UPR XBP1 act: activators of adaptive arm of unfolded protein response (XBP1); CHO-XBP1 luciferase reporter, IRE1-XBP1 UPR activation, luminescence; percent of tunicamycin response, DMSO as zero; activation, % at 20 µM; actives 0.33% (n = 330,000); AID 463104;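 active = versus positive control, 20 µM dose yields 30% or more activation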
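Assay system: CHO-XBP1 luciferase reporter cells; Schedule: 6 h treatment, 37 °C; Detection: glow luminescence from Steady-Glo reagent; Benchmarks: high control tunicamycin 10 µg/mL final, low control DMSO vehicle only.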
CHOP UPR activ: apoptotic UPR (CHOP) activation. CHO-CHOP luciferase reporter, luminescence; percent of tunicamycin response over DMSO baseline. activation, % at 10 µM. actives 0.34% (n = 330,000). AID 449763;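 active = at 10 µM dose, activation of 40% or more, normalized to positive control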
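Test system: CHO CHOP reporter cells. Input: 500 CHO-CHOP cells per well. Medium: F12 with 10% FBS. Technique: luciferase luminescence. Measure: percent activation relative to tunicamycin control. Dosing: 10 µM compound, 0.5% DMSO. Timing: 16-18 h cell attachment, then 6 h compound exposure, 37 °C.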
CHOP inhibitor: inhibitors of CHOP induction in ER stress response; CHO-K1 CHOP-promoter luciferase, tunicamycin-induced, 15-18 h; inhibition, % at 10 µM; actives 3.8% (n = 220,000);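 active = compounds that reduced the stress-induced luciferase reporter signal by more than about 70% of percent inhibition, limit read from the data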
TLR4 MyD88 comp: inhibitors of human TLR4-MyD88 binding | inhibition, % at 8.4 µM | actives 0.18% (n = 200,000) | O00206+Q99836 | HeLa CL3-4 TLR4/MyD88 BLA complementation, FRET ratio; in the data active = inhibition above about 25%
NOD2 RIPK2 PPI: blocks binding of human NOD2 to RIPK2; CHO BLA complementation NOD2-RIPK2, CCF4 ratio; inhibition, % at 4.98 µM; actives 0.38% (n = 360,000); AID 624267; in the data active = inhibition above about 21%
Target sequence (O43353 whole entry, looked up): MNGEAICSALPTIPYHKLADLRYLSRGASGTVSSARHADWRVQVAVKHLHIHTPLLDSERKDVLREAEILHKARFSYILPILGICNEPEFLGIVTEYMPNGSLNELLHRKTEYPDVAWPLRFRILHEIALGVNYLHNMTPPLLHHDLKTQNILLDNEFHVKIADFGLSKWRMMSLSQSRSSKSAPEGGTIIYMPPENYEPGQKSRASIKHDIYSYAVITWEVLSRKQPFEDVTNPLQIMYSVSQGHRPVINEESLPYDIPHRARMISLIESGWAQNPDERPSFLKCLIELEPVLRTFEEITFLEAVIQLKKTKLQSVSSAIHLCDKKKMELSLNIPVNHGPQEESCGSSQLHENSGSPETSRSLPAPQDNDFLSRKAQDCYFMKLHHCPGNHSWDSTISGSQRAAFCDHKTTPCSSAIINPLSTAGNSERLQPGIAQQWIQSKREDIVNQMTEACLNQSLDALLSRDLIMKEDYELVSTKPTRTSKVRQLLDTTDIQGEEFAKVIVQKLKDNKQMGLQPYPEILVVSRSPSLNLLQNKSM
TLR9-MyD88 block: TLR9-MyD88 interaction inhibition. Q9NR96+Q99836. CHO BLA complementation TLR9-MyD88, CCF4 FRET ratio. inhibition, % at 4.98 µM. actives 0.21% (n = 340,000). AID 504734;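 active = inhibition above the mean over all tested compounds plus 3 SD, cut at about 21% in these data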
CHOP inh conf: confirmation of CHOP induction inhibitors; actives 45% (n = 2,100); shares compounds with CHOP inhibitor; CHO-CHOP promoter luciferase reporter, tunicamycin-induced, luminescence; inhibition, % at 10 µM; AID 504437;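 active = mean of three repeat readings of reporter signal inhibition above a set limit, cut at about 70% in these data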
Hits are given with their value.

Screening Cc1ccc(S(=O)(=O)N/N=C\c2cccnc2)cc1 returned UPR XBP1 act inactive, CHOP UPR activ inactive, CHOP inhibitor inactive, TLR4 MyD88 comp inactive, NOD2 RIPK2 PPI inactive and TLR9-MyD88 block inactive.
For Cc1cc(-c2cc(-c3ccc(Cl)cc3)nc(N)c2C#N)co1 the results were UPR XBP1 act inactive, CHOP UPR activ inactive, CHOP inhibitor 106.3, TLR4 MyD88 comp inactive, NOD2 RIPK2 PPI inactive, TLR9-MyD88 block inactive and CHOP inh conf inactive.
Screening CCCCNC1=CC(=O)C(=O)c2ccccc21 returned UPR XBP1 act inactive, CHOP UPR activ inactive, CHOP inhibitor inactive, TLR4 MyD88 comp inactive, NOD2 RIPK2 PPI inactive and TLR9-MyD88 block inactive.
`COc1cc(C)nc(N2CCCC(C(=O)Nc3cccc(Cl)c3C)C2)n1` (centres undefined) gave UPR XBP1 act inactive, CHOP UPR activ inactive, CHOP inhibitor 105, TLR4 MyD88 comp inactive, NOD2 RIPK2 PPI inactive, TLR9-MyD88 block inactive and CHOP inh conf 95.
O=C(Nc1ccc(N2CCCCCC2)cc1)c1ccccc1Cl was read as UPR XBP1 act inactive, CHOP UPR activ inactive, CHOP inhibitor inactive, TLR4 MyD88 comp inactive, NOD2 RIPK2 PPI inactive and TLR9-MyD88 block inactive.
CCSC1=NC2(CCCCC2)Nc2sc3c(c21)CCCC3 was read as UPR XBP1 act inactive, CHOP UPR activ inactive, CHOP inhibitor 105.1, TLR4 MyD88 comp inactive, NOD2 RIPK2 PPI inactive, TLR9-MyD88 block inactive and CHOP inh conf inactive.
`COc1ccc(/C=C2\SC(=S)N(CCCC(=O)Nc3ccc(O)cc3)C2=O)cc1` gave UPR XBP1 act inactive, CHOP UPR activ inactive, CHOP inhibitor 99.3, NOD2 RIPK2 PPI inactive, TLR9-MyD88 block inactive and CHOP inh conf 112.1.
Screening COc1ccc(N=Cc2c(O)c3ccccc3n2C(C)=O)cc1 returned UPR XBP1 act inactive, CHOP UPR activ inactive, CHOP inhibitor inactive, NOD2 RIPK2 PPI inactive and TLR9-MyD88 block inactive.
`CC(=O)c1cccc(NC(=O)C(C)OC(=O)c2ccc(Br)o2)c1` (centres undefined) gave UPR XBP1 act inactive, CHOP UPR activ inactive, NOD2 RIPK2 PPI inactive and TLR9-MyD88 block inactive.
COc1ccc(-c2csc(NC(=O)CSC(C)C(=O)Nc3cc(C)on3)n2)cc1OC (centres undefined) was read as UPR XBP1 act inactive, CHOP UPR activ inactive, NOD2 RIPK2 PPI inactive and TLR9-MyD88 block inactive.
CCS(=O)(=O)c1c([N+](=O)[O-])ncn1C was read as UPR XBP1 act inactive, CHOP UPR activ inactive, CHOP inhibitor inactive, TLR4 MyD88 comp inactive, NOD2 RIPK2 PPI inactive and TLR9-MyD88 block inactive.
For CCc1ccc(/C=C2\SC(=S)N(CCCC(=O)Nc3ccccn3)C2=O)cc1 the results were UPR XBP1 act inactive, CHOP UPR activ inactive, CHOP inhibitor 102.2, TLR4 MyD88 comp inactive, NOD2 RIPK2 PPI inactive, TLR9-MyD88 block inactive and CHOP inh conf 125.5.
Screening CCc1c(O)c(/C(C)=N\O)c(=O)n(-c2ccccc2)c1-c1ccccc1 returned UPR XBP1 act inactive, CHOP UPR activ inactive, CHOP inhibitor inactive, TLR4 MyD88 comp inactive, NOD2 RIPK2 PPI inactive and TLR9-MyD88 block inactive.
`COCCN1C[C@@H](CO)O[C@@H](n2cnc3c(NCCCO)ncnc32)C1` gave NOD2 RIPK2 PPI inactive.
FC(F)(F)c1cccc(CN2CCC(c3cc(-c4cccs4)n[nH]3)CC2)c1 was read as UPR XBP1 act inactive, CHOP UPR activ inactive, CHOP inhibitor 104, TLR4 MyD88 comp inactive, NOD2 RIPK2 PPI inactive, TLR9-MyD88 block inactive and CHOP inh conf 94.
For CC(C)c1ccc2[nH]c(O)c(N=NC(=S)NCCc3ccccc3)c2c1 the results were UPR XBP1 act inactive, CHOP UPR activ inactive, CHOP inhibitor inactive, TLR4 MyD88 comp inactive, NOD2 RIPK2 PPI inactive and TLR9-MyD88 block inactive.
`C[C@@H](NCCCn1ccc(NC(=O)OCc2ccccc2)nc1=O)c1cccc2ccccc12` gave NOD2 RIPK2 PPI inactive and TLR9-MyD88 block inactive.
CCC(C)[C@H](NC(=O)OC(C)(C)C)C(=O)N/N=C/C1=Cc2ccccc2OC1 (some centres undefined) was read as UPR XBP1 act inactive, CHOP UPR activ inactive, CHOP inhibitor 106, TLR4 MyD88 comp inactive, NOD2 RIPK2 PPI inactive, TLR9-MyD88 block inactive and CHOP inh conf inactive.
`CCCc1cc(=O)oc2cc(OCC(=O)NCCc3c[nH]c4ccccc34)ccc12` gave UPR XBP1 act inactive, CHOP UPR activ inactive, NOD2 RIPK2 PPI inactive and TLR9-MyD88 block inactive.
`CCOc1cc(S(=O)(=O)Nc2ccc(CC)cc2)ccc1Cl` gave UPR XBP1 act inactive, CHOP UPR activ inactive, CHOP inhibitor 104, TLR4 MyD88 comp inactive, NOD2 RIPK2 PPI inactive, TLR9-MyD88 block inactive and CHOP inh conf 111.
O=C(Nc1nnc(-c2ccc(Cl)cc2)o1)c1nc2ccccc2s1 was read as UPR XBP1 act inactive, CHOP UPR activ inactive, CHOP inhibitor 104, TLR4 MyD88 comp inactive, NOD2 RIPK2 PPI inactive, TLR9-MyD88 block inactive and CHOP inh conf inactive.
Screening O=c1c(Cl)nc2cc(Cl)ccc2n1CCNc1ncc(C(F)(F)F)cc1Cl returned UPR XBP1 act inactive, CHOP UPR activ inactive, CHOP inhibitor 107, TLR4 MyD88 comp inactive, NOD2 RIPK2 PPI inactive, TLR9-MyD88 block inactive and CHOP inh conf 128.
COc1ccc(C2CC(c3ccc(F)cc3)=NN2c2ccccc2)cc1OC (centres undefined) was read as UPR XBP1 act inactive, CHOP UPR activ inactive, NOD2 RIPK2 PPI inactive and TLR9-MyD88 block inactive.
For Cc1ccc(N=C2SC(C(=O)Nc3ccc(OC(F)(F)F)cc3)C(N)=C2C(=O)Nc2c(C)cc(C)cc2C)cc1 (centres undefined) the results were CHOP inhibitor 105, TLR4 MyD88 comp inactive, NOD2 RIPK2 PPI inactive, TLR9-MyD88 block inactive and CHOP inh conf 84.
`Cc1cc(C)c(C)c(S(=O)(=O)ON2C(=O)c3ccccc3C2=O)c1C` gave UPR XBP1 act inactive, CHOP UPR activ inactive, CHOP inhibitor 101.4, TLR4 MyD88 comp inactive, NOD2 RIPK2 PPI inactive, TLR9-MyD88 block inactive and CHOP inh conf 108.0.
For Cc1cc(C)c(S(=O)(=O)ON2C(=O)c3ccccc3C2=O)cc1C the results were UPR XBP1 act inactive, CHOP UPR activ inactive, CHOP inhibitor 108.2, TLR4 MyD88 comp inactive, NOD2 RIPK2 PPI inactive, TLR9-MyD88 block inactive and CHOP inh conf 86.9.
For C=CCn1c(SCC(=O)Nc2ccc(-c3nc4ccc(C)cc4s3)cc2)nnc1-c1ccccc1 the results were CHOP inhibitor 100, TLR4 MyD88 comp inactive, NOD2 RIPK2 PPI inactive, TLR9-MyD88 block inactive and CHOP inh conf 70.
Cc1ccc(C(=O)Nc2nnc(-c3ccncc3)o2)cc1 was read as UPR XBP1 act inactive, CHOP UPR activ inactive, CHOP inhibitor inactive, TLR4 MyD88 comp inactive, NOD2 RIPK2 PPI inactive and TLR9-MyD88 block inactive.
COc1cc(C(=O)ON=C2C(C)=CC(=O)C=C2C)cc(OC)c1OC was read as UPR XBP1 act inactive, CHOP UPR activ inactive, CHOP inhibitor 110, TLR4 MyD88 comp inactive, NOD2 RIPK2 PPI inactive, TLR9-MyD88 block inactive and CHOP inh conf inactive.
